Data: ChEMBL document CHEMBL3244290, “N-Alkyl derivatives of (+/-)-alpha-methyldopamine” (J Med Chem, 1979)
The source made the active and inactive calls.

Columns and labels:
Felis catus [1] = species on record: Felis catus; test: Inhibition of field stimulation-induced positive ionotrophic response in cat atria; type: functional; details: Cardiac atrium
Canis lupus familiaris = species on record: Canis lupus familiaris; test: Inhibition of electric stimulated dog right cardioaccelerator nerve; type: functional
Procedure, shortened: (§1)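 Dog cardioaccelerator nerve preparation under barbital (200 mg/kg) anaesthesia. Compounds given intravenously up to 1.0 mg/kg. Positive chronotropic responses read by cardiometer, with blood pressure taken from the right femoral artery.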

Canis familiaris [2] = test: Increase in blood pressure in dog at 0.5 mg/kg, iv by cardiotachometer; type: functional, Canis lupus familiaris
Procedure, shortened: (§2)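 Anaesthetised dog (barbital 200 mg/kg). Compounds given intravenously, highest dose tested 1.0 mg/kg. Blood pressure recorded from the right femoral artery and heart rate by cardiometer. Resting heart rate, blood pressure and positive chronotropic responses were assessed after dosing. Doses calculated as free base.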

Canis familiaris [3] = test: Increase in resting heart rate in dog at 0.5 mg/kg, iv by cardiotachometer; type: functional, organism-based; set-up: dose 0.5 mg/kg; details: Canis lupus familiaris; procedure, shortened: as §2
Canis familiaris [4] = test: Toxicity in dog assessed as emesis at 2 mg/kg, sc; type: organism-based, Canis lupus familiaris; set-up: dose 2 mg/kg, route subcutaneous; details: in vivo
Procedure, shortened: (§3)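 Unanaesthetised dogs. For emesis, compound given sc and dogs watched 45 min for an emetic response. For antagonism, compound given sc and apomorphine 100 μg/kg 15 min later.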

[5] = Toxicity in pigeon assessed as pecking; details: columbidae
Procedure, shortened: (§4)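 Pigeons. Compounds given intramuscularly at up to 4 mg/kg to test induction of pecking. Antagonism of pecking induced by apomorphine (1.62 μM/kg) was also tested, and ED50 values were estimated.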

Felis catus [6] = species on record: Felis catus; test: Inhibition of field stimulation-induced positive chronotrophic response in cat atria; type: functional; details: Cardiac atrium
Canis familiaris [7] = test: Inhibition of apomorphine-induced emesis in dog at 2 mg/kg, sc; type: functional, organism-based; set-up: dose 2 mg/kg; details: Canis lupus familiaris; procedure, shortened: as §3
Columbidae = test: Inhibition of apomorphine-induced pecking in pigeon; type: functional; procedure, shortened: as §4
Rattus norvegicus [8] = test: Induction of rotation in rat with unilateral denervation of caudate nucleus at 4 mg/kg, sc; type: functional, organism-based; set-up: dose 4 mg/kg
Procedure, shortened: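 Rats given a unilateral 6-hydroxydopamine injection into the substantia nigra. Compounds dosed subcutaneously and the rotations they induced were counted. Apomorphine served as the reference.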

Canis familiaris [9] = test: Increase in ionotrophic response in iv dosed dog following field stimulation assessed as minimum effective dose by cardiotachometer; type: functional, Canis lupus familiaris; set-up: unit not given here; procedure, shortened: as §1
Canis familiaris [10] = test: Increase in heart rate in dog at 1 mg/kg, iv by cardiotachometer; type: functional, organism-based; set-up: dose 1 mg/kg; details: Canis lupus familiaris; procedure, shortened: as §2
Canis familiaris [11] = test: Increase in ionotrophic response in dog following field stimulation at 1 mg/kg, iv by cardiotachometer; type: functional, organism-based; set-up: dose 1 mg/kg; details: Canis lupus familiaris; procedure, shortened: as §1
Rattus norvegicus [12] = species on record: Rattus norvegicus; test: Toxicity in Sprague-Dawley rat assessed as licking up to 50 ug injection into nucleus accumbens; type: organism-based; details: in vivo, other
Procedure, shortened: (§5)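 Male Sprague-Dawley rats (250 ± 25 g) with stereotaxic guide cannulae aimed at the nucleus accumbens. Tested 10–14 days after surgery with a bilateral 1 μL infusion over 60 s; each rat used once and placement checked histologically. Locomotion counted by photocell cage. Stereotypy scored, where 3–4 = biting, gnawing or licking. Pretreatments given ip: α-methyl-p-tyrosine 250 mg/kg 6 h before, or haloperidol 0.1, propranolol 5 or aceperone 2.5 mg/kg 30 min before.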

Rattus norvegicus [13] = species on record: Rattus norvegicus; test: Toxicity in Sprague-Dawley rat assessed as biting up to 50 ug injection into nucleus accumbens; type: organism-based; details: in vivo, other; procedure, shortened: as §5
Rattus norvegicus [14] = species on record: Rattus norvegicus; test: Toxicity in Sprague-Dawley rat assessed as gnawing up to 50 ug injection into nucleus accumbens; type: organism-based; details: in vivo, other; procedure, shortened: as §5
Rattus norvegicus [15] = species on record: Rattus norvegicus; test: Toxicity in Sprague-Dawley rat assessed as locomotor hyperactivity treated bilateral injection into nucleus accumbens at 50 ug; type: organism-based; details: in vivo, other; procedure, shortened: as §5
Mus musculus [16] = test: Toxicity in albino B.K.W mouse assessed as stereotyped behaviour at 20 to 80 mg/kg, sc; type: organism-based; set-up: dose 20-80 mg/kg, route subcutaneous; details: in vivo
Procedure, shortened: (§6)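 Mice dosed subcutaneously at 20, 40 and 80 mg/kg in 1 mL/kg, doses as free base. Climbing scored as all four paws on the wire, giving a climbing index (% time over 30 min after the first climb) and the maximum time of a single climb. Circling was tested in mice with a unilateral caudate-putamen electrolesion, pre-selected for circling of 7 or more revolutions/2 min in response to apomorphine. Stereotypy was also recorded.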

Mus musculus [17] = test: Toxicity in albino B.K.W mouse assessed as climbing behaviour at 20 to 80 mg/kg, sc; type: organism-based; set-up: dose 20-80 mg/kg, route subcutaneous; details: in vivo; procedure, shortened: as §6
Mus musculus [18] = test: Toxicity in albino B.K.W mouse assessed as circling behaviour at 20 to 80 mg/kg, sc; type: organism-based; set-up: dose 20-80 mg/kg, route subcutaneous; details: in vivo; procedure, shortened: as §6

CCCCN(CCCC)C(C)Cc1ccc(OC)c(OC)c1.Cl (racemic)
Non-toxic: Activity (Canis familiaris [4]) | Activity [5]
<=10 mmHg: Activity (Canis familiaris [2])
inactive: inhibition (Felis catus [1]) | inhibition (Canis lupus familiaris) | Activity (Canis familiaris [3]) | inhibition (Felis catus [6]) | Activity (Canis familiaris [7])

CCNC(C)Cc1ccc(OC)c(OC)c1.Cl (racemic)
Non-toxic: Activity (Canis familiaris [4]) | Activity [5]
inactive: inhibition (Felis catus [1]) | inhibition (Canis lupus familiaris) | Activity (Canis familiaris [3]) | inhibition (Felis catus [6]) | Activity (Canis familiaris [7])
<=10 mmHg: Activity (Canis familiaris [2])

CCCN(CCC)C(C)Cc1ccc(OC)c(OC)c1.Cl (racemic)
active: inhibition (Columbidae)
Non-toxic: Activity (Canis familiaris [4]) | Activity [5]
inactive: inhibition (Felis catus [1]) | inhibition (Canis lupus familiaris) | Activity (Canis familiaris [3]) | inhibition (Felis catus [6]) | Activity (Canis familiaris [7])
<=10 mmHg: Activity (Canis familiaris [2])

CNC(C)Cc1ccc(OC)c(OC)c1.Cl (racemic)
inactive: inhibition (Felis catus [1]) | inhibition (Canis lupus familiaris) | Activity (Canis familiaris [3]) | Activity (Rattus norvegicus [8]) | inhibition (Felis catus [6]) | Activity (Canis familiaris [7])
<=10 mmHg: Activity (Canis familiaris [2])
Non-toxic: Activity (Canis familiaris [4]) | Activity [5]

CCCCNC(C)Cc1ccc(OC)c(OC)c1.Cl (racemic)
<=10 mmHg: Activity (Canis familiaris [2])
inactive: inhibition (Felis catus [1]) | inhibition (Canis lupus familiaris) | Activity (Canis familiaris [3]) | inhibition (Felis catus [6]) | Activity (Canis familiaris [7])
Non-toxic: Activity (Canis familiaris [4]) | Activity [5]
active: Activity (Canis familiaris [10]) | Activity (Canis familiaris [11])
20: MED (Canis familiaris [9])

COc1ccc(CC(C)N)cc1OC.Cl (racemic)
Non-toxic: Activity (Rattus norvegicus [12]) | Activity (Rattus norvegicus [13]) | Activity (Canis familiaris [4]) | Activity [5] | Activity (Rattus norvegicus [14]) | Activity (Rattus norvegicus [15])
<=10 mmHg: Activity (Canis familiaris [2])
inactive: inhibition (Felis catus [1]) | inhibition (Canis lupus familiaris) | Activity (Canis familiaris [3]) | Activity (Rattus norvegicus [8]) | inhibition (Felis catus [6]) | Activity (Canis familiaris [7])

Br.CCCCN(CCCC)C(C)Cc1ccc(O)c(O)c1 (racemic)
Non-toxic: Activity (Mus musculus [16]) | Activity (Mus musculus [17]) | Activity (Rattus norvegicus [12]) | Activity (Rattus norvegicus [13]) | Activity (Canis familiaris [4]) | Activity [5] | Activity (Rattus norvegicus [14]) | Activity (Rattus norvegicus [15]) | Activity (Mus musculus [18])
inactive: inhibition (Felis catus [1]) | inhibition (Canis lupus familiaris) | inhibition (Felis catus [6]) | Activity (Canis familiaris [7])

CCN(CC)C(C)Cc1ccc(OC)c(OC)c1.Cl (racemic)
Non-toxic: Activity (Canis familiaris [4]) | Activity [5]
20: MED (Canis familiaris [9])
inactive: inhibition (Felis catus [1]) | inhibition (Canis lupus familiaris) | Activity (Canis familiaris [3]) | Activity (Rattus norvegicus [8]) | inhibition (Felis catus [6]) | Activity (Canis familiaris [7])
<=10 mmHg: Activity (Canis familiaris [2])
active: inhibition (Columbidae) | Activity (Canis familiaris [10]) | Activity (Canis familiaris [11])

COc1ccc(CC(C)NC(C)C)cc1OC.Cl (racemic)
<=10 mmHg: Activity (Canis familiaris [2])
Non-toxic: Activity (Canis familiaris [4]) | Activity [5]
inactive: inhibition (Felis catus [1]) | inhibition (Canis lupus familiaris) | Activity (Canis familiaris [3]) | Activity (Rattus norvegicus [8]) | inhibition (Felis catus [6]) | Activity (Canis familiaris [7])

COc1ccc(CC(C)N(C)C)cc1OC.Cl (racemic)
Non-toxic: Activity (Canis familiaris [4]) | Activity [5]
active: inhibition (Columbidae)
<=10 mmHg: Activity (Canis familiaris [2])
inactive: inhibition (Felis catus [1]) | inhibition (Canis lupus familiaris) | Activity (Canis familiaris [3]) | Activity (Rattus norvegicus [8]) | inhibition (Felis catus [6]) | Activity (Canis familiaris [7])

Br.CCCCNC(C)Cc1ccc(O)c(O)c1 (racemic)
inactive: inhibition (Felis catus [1]) | inhibition (Canis lupus familiaris) | Activity (Canis familiaris [3]) | inhibition (Felis catus [6]) | Activity (Canis familiaris [7])
<=10 mmHg: Activity (Canis familiaris [2])
Non-toxic: Activity (Mus musculus [16]) | Activity (Mus musculus [17]) | Activity (Rattus norvegicus [12]) | Activity (Rattus norvegicus [13]) | Activity (Canis familiaris [4]) | Activity [5] | Activity (Rattus norvegicus [14]) | Activity (Rattus norvegicus [15]) | Activity (Mus musculus [18])

COc1ccc(CC(C)N(C)C(C)C)cc1OC.Cl (racemic)
active: inhibition (Columbidae) | Activity (Canis familiaris [10]) | Activity (Canis familiaris [11])
<=10 mmHg: Activity (Canis familiaris [2])
20: MED (Canis familiaris [9])
inactive: inhibition (Felis catus [1]) | inhibition (Canis lupus familiaris) | Activity (Canis familiaris [3]) | inhibition (Felis catus [6]) | Activity (Canis familiaris [7])
Non-toxic: Activity (Canis familiaris [4]) | Activity [5]

CCCNC(C)Cc1ccc(OC)c(OC)c1.Cl (racemic)
<=10 mmHg: Activity (Canis familiaris [2])
active: Activity (Canis familiaris [10]) | Activity (Canis familiaris [11])
20: MED (Canis familiaris [9])
inactive: inhibition (Felis catus [1]) | inhibition (Canis lupus familiaris) | Activity (Canis familiaris [3]) | Activity (Rattus norvegicus [8]) | inhibition (Felis catus [6]) | Activity (Canis familiaris [7])
Non-toxic: Activity (Rattus norvegicus [12]) | Activity (Rattus norvegicus [13]) | Activity (Canis familiaris [4]) | Activity [5] | Activity (Rattus norvegicus [14]) | Activity (Rattus norvegicus [15])
